Data taken from ChEMBL document CHEMBL1157394, “Absolute configuration and antimicrobial activity of acylhomoserine lactones” (2008).
Calls of active or inactive are those of the source. The rule behind the calls is not given here.

What was measured:
Assay type in all cases: functional
[1] = tested on: Bacillus subtilis; assay: Antimicrobial activity against Bacillus subtilis CCT 0089 after 24 hrs by MTT method
Outline: (§1)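 Strain grown on solid nutrient broth slants at 30 °C for 24 h, then suspended in sterile water to 3 × 10⁸ cells/mL (McFarland). Suspension diluted into Mueller-Hinton medium in 96-well plates. Samples started from 1000 µg/mL stock in 20% aqueous DMSO and serially diluted twofold. Incubated 30 °C, 24 h; 0.025% MTT added. Purple wells scored as growth, yellow as inhibition. Run in duplicate; concentration range for growth inhibition reported.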

[2] = tested on: Staphylococcus aureus; assay: Antimicrobial activity against Staphylococcus aureus CCT 1295 24 hrs by MTT method; outline: as §1
[3] = tested on: Bacillus cereus; assay: Antimicrobial activity against Bacillus cereus CCT 4060 after 24 hrs by MTT method; outline: as §1

| Structure (SMILES) | Activity [1] [µg/mL] | Activity [2] | Activity [3] |
| --- | --- | --- | --- |
| CCCCCC(=O)CC(=O)NC1CCOC1=O (racemic) | 62.5 | 500 µg/mL | 62.5 µg/mL |
| CCCCCCCCCC(=O)CC(=O)NC1CCOC1=O (racemic) | 125 | 500 µg/mL | 125 µg/mL |
| CCCCCCC(=O)NC1CCOC1=O (racemic) | 500 | inactive | inactive |
| CCCCCCCCCCCC(=O)CC(=O)NC1CCOC1=O (racemic) | 250 | 500 µg/mL | 500 µg/mL |
| O=C(N[C@H](CO)[C@H](O)c1ccc([N+](=O)[O-])cc1)C(Cl)Cl [CHLORAMPHENICOL] | 3.91 | 7.81 µg/mL | 3.91 µg/mL |
